Rows were chosen to be rich in hits. Some 3% of all compounds tested hit in one or more screens of this group.
T cruzi repl = blocks replication of Trypanosoma cruzi; T. cruzi beta-gal in NIH3T3, luminescence, 90 h; inhibition, % (no concentration beside the values); 300,000 tested, 1.4% active; AID 1885;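 active = mean inhibition across valid replicates above about 55%, limit read from the data; inconclusive = mean below that limit but half or more replicates reach it; inactive = mean below it, under half of replicates reach it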;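 also: signal also drops with host cell toxicity which is not excluded here; 0% = plate median of DMSO wells and 100% = zero luminescence signal; higher percent means less beta-gal luminescence so fewer parasites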
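System: Mouse NIH/3T3 fibroblasts infected with β-gal-expressing T. cruzi Tulahuen C4 | Quantity: NIH/3T3 cells, 5,000 per well | Reagent: 5000 reporter trypomastigotes per well | Dosing: Compound pinned at 50 nL/well, DMSO | Schedule: 3 h host attachment, then at least 90 h co-culture | Detection: GalScreen luminescence, 60 min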
PvdQ inh = P. aeruginosa PvdQ acylase inhibition; purified PvdQ acylase, fluorescence plate reader; inhibition, % at 10 µM; 340,000 tested, 0.063% active; AID 488965; in the data active = inhibition above about 30%, passing the limit was not always enough; inconclusive = no clear call, values can overlap the other calls;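 also: 0% = vehicle neutral wells and 100% = reference inhibitor wells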
PfHsp90 set2 = growth inhibition of yeast expressing Plasmodium Hsp90; S. cerevisiae expressing PfHsp90, BacTiter-Glo ATP, 48 h; yeast lacking PDR1 and PDR3 efflux regulators; inhibition, % at 9.4 µM; 310,000 tested, 0.32% active;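 active = every replicate shows inhibition above about 80%, whatever the replicate mean, limit read from the data; inconclusive = mean inhibition reaches the set limit but some replicate falls short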;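 also: 0% = DMSO neutral controls and 100% = 20 µM radicicol positive controls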
HSF-1 act = increases HSF-1 driven luciferase reporter signal | NIH3T3-HGL HSF-1 luciferase reporter, MG132, 8 h; 100% = twice DMSO control signal | activation, % at 9 µM | 300,000 tested, 1.7% active;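 active = mean replicate activation of at least 50% with a set share of replicates each reaching 50%; inconclusive = only one of those two conditions met; inactive = mean below 50% and too few replicates reaching it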;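 also: 0% = median of the neutral control wells and 100% = twice that signal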
Glyco luc inh = blocks N-linked glycosylation in D54 reporter cells; D54 ERlucT glycosylation luciferase reporter, 24 h; percent of 100 nM tunicamycin response; reporter increase, % at 12.5 µM; 360,000 tested, 0.23% active;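 active = mean luciferase reporter signal, scaled so untreated is 0 and the glycosylation-blocking control 100, at or above a set limit in every replicate; inconclusive = mean reaches the limit but not every replicate does; inactive = mean below the limit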;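 also: luciferase carries N-glycosylation sites so blocking glycosylation raises the light; 0% = median of neutral control wells and 100% = median of 100 nM tunicamycin wells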
CaV13 FRET inh = Disruptors of the CACNA1D IQ motif to Ca2+-dependent inactivation inhibitor domain association, primary screening, Förster resonance energy transfer in intact living …. HEK cells, CFP/YFP FRET ICDI-IQ, plate reader, 10 min; percent FRET-ratio fall versus neutral wells. inhibition, % at 12.3 µM. 340,000 tested, 0.098% active. AID 743397;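 active = mean replicate inhibition of at least 30% and at least 1% of replicates passing that level; inconclusive = only one of the two criteria is met; inactive = neither criterion is met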;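 also: 0% = median of the neutral control wells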
* marks the source's active call; other numbers are inactive results; ? = inconclusive; . = no result shown.

SMILES | T cruzi repl | PvdQ inh | PfHsp90 set2 | HSF-1 act | Glyco luc inh | CaV13 FRET inh
O=C(NC1CCN(S(=O)(=O)c2ccccc2)CC1)C1CCCCC1 | -7.7 | -5.1 | -0.6 | -14.3 | -0.6 | -6.7
Cc1onc(-c2c(F)cccc2Cl)c1-c1ncc(-c2ccc(Cl)cc2)o1 | . | . | . | . | . | -4.6
O=C(CSc1nc(C2CC2)nc2ccccc12)N1c2ccccc2Sc2ccccc21 | 58.6* | -3.1 | . | 12.9 | -2.2 | -5.7
O=C1c2ccccc2C(=O)N1Nc1ccccc1 | 12.4 | -13.5 | -26.8 | 3.2 | 0.8 | .
N/C(Cc1ccc(Cl)cc1Cl)=N\OC(=O)c1ccc(Br)o1 | 1.2 | -10.8 | 97.6* | -24.0 | -0.6 | -3.0
CN(Cc1ccccc1)C(=O)c1ncn2c1c(=O)[nH]c1cccnc12 | . | . | . | . | 2.0 | -9.4
CCC(=O)N1CCC(C)(C(=O)Nc2nccc3ccccc23)C1 (centres undefined) | . | . | . | . | -1.6 | -6.6
Cc1nc2ccc(S(=O)(=O)CCC(=O)NCc3ccc(Cl)cc3)cc2s1 | . | . | . | . | 0.3 | -9.8
Clc1ccc(-c2nnc(-c3ccc(Br)o3)o2)c(Cl)c1 | 20.2 | -5.1 | 7.6 | 60.4* | -4.2 | -9.1
Cc1ccc(S(=O)(=O)NCc2ccc3c(c2)OCO3)cc1C | -22.3 | 35.9* | -1.4 | -10.5 | -0.3 | -0.2
Cc1cc(C)nc(Nc2cccc(C(F)(F)F)c2)n1 | 11.2 | 4.1 | 5.0 | -2.0 | 3.0 | -20.4
C[C@@]12C(=O)Nc3ccc(Cl)cc3C(=O)N1[C@H]1c3ccccc3OC[C@@H]1[C@@H]2c1ccccc1 | . | 6.2 | 106.7* | . | 27.6* | .
CCN(C(=O)c1cccs1)c1nc(-c2ccc(OC)cc2)cs1 | 29.8 | -14.3 | -4.3 | 25.1 | -1.6 | -5.8
OC(c1ccccc1)(c1ccccc1)C1CCN(CCCOc2ccccn2)CC1 | . | . | . | . | . | -9.7
COC(=O)c1cc(C(=O)Nc2ccc(S(=O)(=O)NC(C)(C)C)cc2)cc([N+](=O)[O-])c1 | 56.2* | -4.1 | 18.1 | -14.9 | 0.2 | -2.2
C=CCN1[C@@H](CC(C)C)COc2cccc(NCCCN3CCOCC3)c2S1(=O)=O | . | . | . | . | . | -6.1
CO[C@H]1CN(C)C(=O)c2ccc(NC(=O)NC(C)C)cc2OC[C@H](C)NC[C@H]1C | . | . | . | . | . | -6.5
COC(=O)C1=NN(C(=O)c2ccc(Cl)cc2)C(O)(c2ccccc2)C1 (centres undefined) | -17.4 | -10.6 | 28.5 | 141.9* | -1.6 | -5.3
Cc1cc(-c2nnc(CCC(=O)N(C)CCc3ccccc3)o2)no1 | 3.2 | -1.3 | 4.4 | -41.4 | 1.3 | -4.6
COC(=O)C1=C(C)N(Cc2cccc(C(F)(F)F)c2)C(=NCc2cc(OC)c(OC)c(OC)c2)NC1c1cccc(Cl)c1 (centres undefined) | . | . | . | . | . | -4.6
Cc1cc(C)n2nc(N)c(N=Nc3cccc(Cl)c3)c2n1 | 11.7 | -9.2 | -8.6 | 55.9* | 3.6 | -7.0
CN([C@@H](Cc1ccc(OS(=O)(=O)c2cccc3cnccc23)cc1)C(=O)N1CCN(c2ccccc2)CC1)S(=O)(=O)c1cccc2cnccc12 | 57.0* | -10.3 | 10.1 | . | -1.7 | .
COc1ccc(/C=C/C(=O)c2ccc[nH]2)cc1OC | -4.9 | 11.6 | . | 61.6* | -4.3 | -4.7
CN1C/C(=C/c2ccsc2)C(=O)/C(=C/c2ccsc2)C1 | 56.3* | -4.5 | 0.2 | 5.4 | 3.5 | -2.8
CN(Cc1ccco1)C(=O)[C@@H](Cc1ccccc1)NC(=O)[C@H]1O[C@@H](n2ccc(=O)[nH]c2=O)[C@H](O)[C@@H]1O | . | . | . | . | . | -4.1
SMILES | T cruzi repl | PvdQ inh | PfHsp90 set2 | HSF-1 act | Glyco luc inh | CaV13 FRET inh
COc1cc(F)ccc1-c1csc(C(NC(C)=O)c2ccccc2)n1 (centres undefined) | . | . | . | . | 50.2* | -8.6
CCCCNc1nc(Nc2ccc(C)c(Cl)c2)c2cnn(C)c2n1 | 33.0 | -13.7 | -0.3 | 65.0* | -3.3 | -17.1
CC(=O)Nc1cccc(-c2ccnc3c2CC(C(=O)NCc2cccc(Cl)c2)O3)c1 (centres undefined) | . | . | . | . | 19.4 | 45.2*
CCOC(=O)c1cc(-c2ccccc2)sc1NC(=O)CN1C(=O)NC(CC)(c2ccc(F)cc2)C1=O (centres undefined) | 60.5* | -7.8 | . | 16.4 | -3.1 | -3.5
CCN1CCCc2cc(CN(CCN3CCOCC3)C(=S)Nc3cccc(C)c3)ccc21 | 60.9* | -10.1 | 7.0 | -3.4 | -9.8 | -4.9
Cc1ccc(S(=O)(=O)N2CCCCC2)cc1C(=O)N(CCc1ccccc1)Cc1ccccc1 | 50.7 | -4.1 | . | 14.3 | -5.7 | -2.5
Cc1[nH]n(-c2ccccc2)c(=O)c1N=Nc1cccc([N+](=O)[O-])c1 | 61.5* | -12.6 | -9.0 | 11.8 | 2.7 | -4.1
Oc1ccccc1-c1cc(-c2ccc(F)cc2)n[nH]1 | -0.2 | -12.2 | 6.9 | 45.0 | -9.1 | -4.6
Cc1ccc2c(c1)C(=O)N1[C@H]3c4cc(Cl)ccc4OC[C@@H]3[C@H](c3ccccc3)[C@]1(C)C(=O)N2 | . | -5.6 | -79.0 | . | ? | -6.0
COc1cccc(-c2ccc(NC(=O)C3CCCN(Cc4ccco4)C3)cc2)c1 (centres undefined) | 32.2 | -13.8 | 8.4 | -7.0 | -0.7 | -1.4
CCNc1nc(Nc2ccc(C)c(Cl)c2)c2cnn(C)c2n1 | -3.7 | 1.5 | -52.5 | -10.3 | 3.7 | -20.8
CCn1nc(C(=O)OCC(=O)Nc2nc(-c3ccc(OC)cc3)cs2)c2ccccc2c1=O | -4.4 | -6.8 | -9.1 | 77.0* | -5.5 | -2.5
CC(C)N(CCn1c(SCC(=O)N2CC(=O)Nc3ccccc32)nc2ccccc2c1=O)C(C)C | 69.0* | -5.8 | 0.5 | -5.8 | -8.0 | -2.3
C[C@@H]1CN([C@H](C)CO)C(=O)CCCn2nncc2CO[C@H]1CN(C)S(=O)(=O)c1ccc(C#N)cc1 | . | . | . | . | 0.6 | -3.3
COc1ccc(S(=O)(=O)Cc2ccc(C(=O)N3CCN(Cc4ccccc4)CC3)o2)cc1 | -8.2 | -16.1 | -19.7 | 3.4 | 0.4 | 57.9*
CC(C)(C)n1nc(C2CC2)c(Br)c1NC(=O)c1ccc(Cl)cc1 | . | . | . | . | . | -3.8
C[C@@H]1CCCCO[C@@H](CN(C)CC2CCCCC2)[C@@H](C)CN([C@H](C)CO)C(=O)c2cc(NC(=O)Nc3ccc4c(c3)OCO4)ccc2O1 | . | . | . | . | . | -5.8
CCOc1ccccc1OCC(=O)NC1CCSc2ccccc21 (centres undefined) | . | . | . | . | 1.3 | -8.6
C/C(=N\Nc1cc(N2CCCCC2)nc(C)n1)c1ccc(Br)cc1 | 72.0* | 3.4 | -2.0 | 42.1 | -4.2 | -6.4
Cc1ccc(S(=O)(=O)N(C(=O)c2ccncc2)c2ccc(OC(=O)c3ccncc3)cc2)c(C)c1 | 14.1 | -7.4 | 89.2* | -0.9 | -3.0 | -3.1

Source: PubChem BioAssay (Broad Institute)
